Bioassay records (PubChem)
MITF act – activators of MITF-driven TRPM1 promoter activity in SK-MEL-5 cells. SK-MEL-5 TRPM1-promoter luciferase, 24 h; % of positive control, neutral wells = 0. activation, % at 12.5 µM. actives 0.75% (n = 300,000);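 active = mean activation of at least 80% with every replicate also reaching 80%; inconclusive = mean reaches 80% but some replicate falls short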
XiGFP reactiv – X-chromosome reactivation activator; AID 743238; XiGFP mouse fibroblasts, % GFP-positive cells imaging, 3 d; cells co-treated with 5-aza-dC sensitizer; scaled so ellipticine positive control = 100%; actives 0.055% (n = 360,000); activation, % at 7.58 µM;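 active = mean normalized replicate activation at least 10% and every replicate at or above 10%; inconclusive = only one of the two criteria met; inactive = mean below 10% and not all replicates reach 10%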
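System: 68-5-11 XiGFP fibroblast line; Timing: 3 days compound exposure; Compound dosing: one concentration, pinned; Benchmarks: positive control ellipticine, 6 µM final; Buffer or medium: DMEM containing 5-aza-dC.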
esBAF inh – inhibitors of esBAF chromatin remodeling in mouse ES cells. Bmi1-luciferase knock-in reporter, 24 h; 100% = twice the neutral-well signal. reporter increase, % at 12.5 µM. actives 2% (n = 350,000). AID 602393; in the data active = activation above about 40%; inconclusive = no clear call, values can overlap the other calls;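 note: a rise in the Bmi1 reporter signal indicates esBAF inhibition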
Vif inh – HIV Vif inhibition | actives 0.35% (n = 340,000) | inhibition, % at 7.49 µM | HEK293T cells, Vif self-association by quenched fluorescence, imaging, 24 h; in the data active = inhibition above about 50%, passing the limit was not always enough; inconclusive = no clear call, values can overlap the other calls; inactive = below about 31%
Wnt act – activates Wnt/beta-catenin signaling in a reporter cell assay; activator, plate reader; activation, % at 9.35 µM; actives 1.2% (n = 300,000); AID 743398; in the data active = activation above about 30%, passing the limit was not always enough; inconclusive = no clear call, values can overlap the other calls
Hits are given with their value; 0 = inactive; ? = inconclusive; - = no result shown. Only some compounds are listed: those with a hit (about 2.6% of all), similar ones and a draw of the others.

SMILES	MITF act	XiGFP reactiv	esBAF inh	Vif inh	Wnt act
O=C(Nc1ccc(-n2ccc(C(F)(F)F)n2)cc1)c1cccs1	123	0	0	0	0
COC(=O)c1ccc(-c2ccc(/C=N/N3C(=O)C4C5C=CC(CC5)C4C3=O)o2)cc1 (stereo not drawn)	0	0	60.1	0	0
Cc1noc(C)c1S(=O)(=O)Nc1ccc2c(c1)C(=O)N([C@@H](C)CO)C[C@H](C)[C@H](CN(C)C(=O)NC(C)C)OCCCC[C@H](C)O2	-	0	0	-	-
CCCNC(=O)N1CC2(CN(Cc3ccccn3)C2)c2c(n(C)c3cc(OC)ccc23)[C@@H]1CO	-	0	-	-	-
CC1CCN(CCc2nc3cc(NC(=O)Nc4ccccc4)ccc3n2C)CC1	-	-	44.3	0	0
CCNC(=O)[C@H]1[C@H](CO)[C@H]2Cn3c(ccc(-c4ccccc4F)c3=O)[C@@H]1N2Cc1cccnc1	-	0	0	-	-
CCNC(=O)[C@H]1[C@H](CO)[C@H]2Cn3c(ccc(C4=CCCCC4)c3=O)[C@@H]1N2CC	-	0	-	-	-
Cc1ccccc1-c1nc2cc(Cl)ccc2o1	?	-	-	0	38
O=C(CCc1ccccc1)Nc1ccc(NC(=O)c2ccco2)cc1	0	-	0	0	0
Cc1ccccc1-c1noc(-c2ccccc2F)n1	107	-	67	-	0
CCOc1ncccc1C(=O)Nc1cc2c(cc1Br)OCCO2	0	0	55	0	0
Brc1ccc(-c2csc(/N=C/N3CCOCC3)n2)cc1	0	-	51	0	-
C[C@@H]1CN([C@H](C)CO)S(=O)(=O)c2ccc(C3=CCCCC3)cc2O[C@@H]1CN(C)Cc1ccccc1F	-	0	0	-	-
Cc1nc(SCC(=O)c2cccs2)c2oc3ccccc3c2n1	-	-	-	0	71
C[C@H]1CN(C)C(=O)c2cccc(N)c2O[C@H]1CN(C)S(C)(=O)=O	-	0	-	-	-
COc1ccccc1CNC(=O)Cn1cccc1C(=O)c1ccccc1C	0	0	43.2	0	0
COc1ccc(C2CC(c3cccs3)=NN2C(=O)CSc2nnnn2C)cc1OC (stereo not drawn)	0	0	-	0	0
COc1ccc(NC(=O)N(C)C[C@H]2Oc3c(NC(=O)C4CCOCC4)cccc3C(=O)N([C@H](C)CO)C[C@@H]2C)cc1	-	0	0	-	-
C=CCn1cccc(C(=O)Nc2ccc(C)c(C)c2)c1=O	0	0	49	0	?
Oc1cccc2cc(Nc3ccccc3)cnc12	-	0	0	-	0
O=C(C[C@@H]1CC[C@@H](NC(=O)C2CCC2)[C@@H](CO)O1)NC1CCCCC1	-	0	0	-	-
C/C(=N\Nc1nncc2ccccc12)c1ccc(C(C)(C)C)cc1	-	-	49	0	-
Oc1cc(Nc2ccccc2)cc2cccnc12	0	0	0	0	80
CNC(=O)C[C@H]1CC[C@@H]2[C@H](COc3ccc(NC(=O)NC4CCCC4)cc3C(=O)N2C)O1	-	0	0	-	-
OC1c2cc(Br)ccc2N=C2CCCN21 (stereo not drawn)	0	0	0	0	0
SMILES	MITF act	XiGFP reactiv	esBAF inh	Vif inh	Wnt act
CC1CCC(NC(=O)C(=O)Nc2ccc3c(c2)OCO3)CC1 (stereo not drawn)	0	0	56	0	32
Cc1cccc(-c2ccc([C@@H]3[C@H]4CN(C(=O)c5cnccn5)CC(=O)N4[C@H]3CO)cc2)c1	-	0	-	-	-
CNc1ccccc1C(=O)OCC(=O)c1ccc(F)cc1	0	0	-	0	0
O=C(/C=C\c1ccco1)NC(=S)Nc1ccccc1O	88	-	-	0	0
Cc1c(C(=O)NCc2ccoc2)oc2ccc3c(c12)C(=O)CC(C)(C)O3	0	-	103.9	0	-
O=C(C[C@@H]1CC[C@H](NC(=O)Cc2cccnc2)[C@@H](CO)O1)Nc1ccccc1	-	0	-	-	-
COc1cc(C(C)=O)ccc1OCC(=O)NCC1(N2CCCCC2)CCCCC1	0	0	-	51	0
N/C(=N\OC(=O)c1ccc2c(c1)OCO2)c1cccnc1	0	0	-	0	62
COc1ccccc1C#Cc1ccc2c(c1)[C@H]1[C@H](CCN1S(=O)(=O)c1ccc(C)cc1)[C@H](CO)N2	-	0	0	-	-
CCC(=O)N(C)C[C@@H]1Oc2cc(/C=C/c3ccccc3)ccc2S(=O)(=O)N([C@@H](C)CO)C[C@@H]1C	-	0	0	-	-
Cc1ccc2c(c1)N(CC(=O)N1CCOCC1)C(=O)C(C)O2 (stereo not drawn)	0	0	0	0	0
CC(C)(C)/C(O)=C/c1nc2ccccc2oc1=O	0	0	-	0	0
CN1C(=O)c2cc(NC(=O)c3ccc(F)cc3)ccc2OC[C@H]2O[C@@H](CC(=O)NCC3CC3)CC[C@@H]21	-	0	0	-	-
CN(C)C=Nc1c(Br)cc(Br)c2nonc12	0	-	0	70	0
